For two molecules, Activity results are on record in ChEMBL document CHEMBL1137992, “Long hydrocarbon chain keto diols and diacids that favorably alter lipid disorders in vivo” (J Med Chem, 2004).

What all share (assay type): functional
In experiment [1] the test system is Rattus norvegicus. In words: Percent decrease in nonesterified fatty acids in obese Zucker rats after 2 weeks of treatment at a dose of 10 mg/kg/day. Set-up: scale not given: the % may be the effect or the level left. The gist of the method: (§1)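 Female Zucker fatty rats [Crl:(Zuc)-faBR], 10–12 weeks, 400–500 g, acclimated 7 days on chow. Compound or vehicle (20% EtOH/80% PEG-200) given by daily oral gavage for 2 weeks, 0–100 mg/kg/day. After a 6 h fast, blood was taken before dosing, at 1 wk and at 2 wk. Serum lipids, NEFA and insulin (ELISA) were measured; glucose by glucometer. HDL/non-HDL-C came from Superose 6 gel-filtration profiles. Values are % change from pretreatment, mean ± SEM.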

In experiment [2] the test system is Rattus norvegicus. In words: Percent decrease in nonesterified fatty acids in obese Zucker rats after 2 weeks of treatment at a dose of 3 mg/kg/day. Set-up: scale not given: the % may be the effect or the level left. The gist of the method: as §1
The subject of experiment [3] is Rattus norvegicus. Put plainly: Percent increase in glucose in obese Zucker rats after 2 weeks of treatment at a dose of 3 mg/kg/day. The gist of the method:
as §1

For experiment [4], the system named is Rattus norvegicus. Put plainly: Percent decrease in nonesterified fatty acids in obese Zucker rats after 2 weeks of treatment at a dose of 30 mg/kg/day. Further details: scale not given: the % may be the effect or the level left. The gist of the method: as §1
Experiment [5] relates to Rattus norvegicus. Put plainly: Percent increase in insulin in obese Zucker rats after 2 weeks of treatment at a dose of 30 mg/kg/day. The gist of the method: as §1
Experiment [6] relates to Rattus norvegicus. In words: Amount of HDL-cholesterol in obese Zucker rats at pre-treatment at a dose of 0 mg/kg/day. The gist of the method: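 Female Zucker fatty rats [Crl:(Zuc)-faBR], 10–12 weeks old (400–500 g), dosed once daily by oral gavage in 20% EtOH/80% PEG-200 (dose volume 0.25% of body weight). Rats were fasted 6 h and bled before dosing and at day 7 (orbital plexus), and at day 14 (cardiac puncture). Serum cholesterol fractions came from Superose 6 gel-filtration lipoprotein profiles (% peak area × serum total cholesterol). Values are mean ± SEM.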

Experiment [7] has as its system Rattus norvegicus. Put plainly: Amount of nonesterified fatty acids in obese Zucker rats after 2 weeks of treatment at a dose of 30 mg/kg/day. The gist of the method:
(§2)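 Female Zucker fatty rats [Crl:(Zuc)-faBR], 10–12 weeks old (400–500 g), dosed once daily by oral gavage in 20% EtOH/80% PEG-200 for up to 14 days. After a 6-h fast, serum was taken pre-dose, at day 7 (orbital venous plexus, O2/CO2 anaesthesia) and at day 14 (cardiac puncture), stored at −80 °C, and assayed on a Hitachi 912 automatic analyzer. Mean ± SEM.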

The test system of experiment [8] is Rattus norvegicus. In words: Amount of triglycerides in obese Zucker rats at pre-treatment at a dose of 100 mg/kg/day. The gist of the method:
as §2

Experiment [9] concerns Rattus norvegicus. In words: Percent decrease in non-HDL-cholesterol in obese Zucker rats after 1 week of treatment at a dose of 100 mg/kg/day. Set-up: scale not given: the % may be the effect or the level left. An outline of the steps:
as §1

Each structure is given as a SMILES string.

Take `CC(C)(CCCCCC(=O)CCCCCC(C)(C)C(=O)O)C(=O)O`: the Activity in [1] is listed as -21%; in experiment [2], -23%; in experiment [3], 8%; in [4], -49%; in [5] it was -21%.

As to `CC(C)(CCCCC(=O)CCCCC(C)(C)C(=O)O)C(=O)O`, the Activity in experiment [6] was 39 mg/dL; in experiment [7], 1.1 mg/dL; in experiment [8], 964 mg/dL; in [9], -42%.
